# Assay results: ChEMBL document CHEMBL2062369, “¹²⁵I-radiolabeled morpholine-containing arginine-glycine-aspartate (RGD) ligand of αvβ₃ integrin as a molecular imaging probe for angiogenesis” (J Med Chem, 2012)
# Calls of active or inactive are those of the source. The calls are words filed in the database; no cut-off is given here.
# Experiments:
# [1] = tested on: HDF; assay: Inhibition of HDF adhesion to fibronectin at 0.1 to 10 uM after 30 mins by crystal violet staining method; type: functional; settings: Homo sapiens
# Outline: (§1)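 Wells coated overnight at 4 °C with fibronectin (1 μg/mL) or vitronectin (10 μg/mL), blocked with 1% BSA/PBS 1 h at 37 °C. Cells in serum-free medium were preincubated with ligand (final 0.1, 1 or 10 μM) 30 min at 37 °C, then seeded at 4–5 × 10⁴/well for 2 h at 37 °C. HUVEC were IL-1β (400 U/mL)-stimulated; melanoma runs included 2 mmol/L MnCl₂. Adherent cells were stained with crystal violet, read at 540 nm, triplicate, ≥3 repeats.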
# [2] = target: T1, Integrin alpha-V/beta-3 (Homo sapiens, UniProt P05106+P06756); assay: Inhibition of integrin alphavbeta3 expressing human A375M cell adhesion to vitronectin at 0.1 to 10 uM after 30 mins by crystal violet staining method in presence of 2 mmol/L of MnCl2; type: protein-complex assay; outline: as §1
# [3] = tested on: HDF; assay: Inhibition of HDF adhesion to vitronectin at 0.1 to 10 uM after 30 mins by crystal violet staining method; type: functional; settings: Homo sapiens; outline: as §1
# [4] = tested on: HUVEC; assay: Inhibition of IL-1beta-induced alphaV, beta3, beta5, alpha5, beta1, and alphavbeta3 expressing HUVEC adhesion to vitronectin at 0.1 to 10 uM after 30 mins by crystal violet staining method; type: functional, cell-based; settings: Homo sapiens; outline: as §1
# [5] = tested on: HUVEC; assay: Antiangiogenic activity against HUVEC seeded on matrigel layer assessed as inhibition of capillary like tube formation at 0.01 uM to 10 uM after 16 to 18 hrs by microscopic analysis; type: functional, cell-based; settings: Homo sapiens
# [6] = target: T1, Integrin alpha-V/beta-3; assay: Inhibition of integrin alphaVbeta3 expressing human A375M cell adhesion to fibronectin at 0.1 to 10 uM after 30 mins by crystal violet staining method in presence of 2 mmol/L of MnCl2; type: protein-complex assay; outline: as §1
# [7] = target: T1, Integrin alpha-V/beta-3; assay: Displacement of [125I] echistatin from alphaVbeta3 integrin isolated from human placenta after 3 hrs by liquid scintillation counter
# Target sequence in this assay (P05106 27-788 limits assumed): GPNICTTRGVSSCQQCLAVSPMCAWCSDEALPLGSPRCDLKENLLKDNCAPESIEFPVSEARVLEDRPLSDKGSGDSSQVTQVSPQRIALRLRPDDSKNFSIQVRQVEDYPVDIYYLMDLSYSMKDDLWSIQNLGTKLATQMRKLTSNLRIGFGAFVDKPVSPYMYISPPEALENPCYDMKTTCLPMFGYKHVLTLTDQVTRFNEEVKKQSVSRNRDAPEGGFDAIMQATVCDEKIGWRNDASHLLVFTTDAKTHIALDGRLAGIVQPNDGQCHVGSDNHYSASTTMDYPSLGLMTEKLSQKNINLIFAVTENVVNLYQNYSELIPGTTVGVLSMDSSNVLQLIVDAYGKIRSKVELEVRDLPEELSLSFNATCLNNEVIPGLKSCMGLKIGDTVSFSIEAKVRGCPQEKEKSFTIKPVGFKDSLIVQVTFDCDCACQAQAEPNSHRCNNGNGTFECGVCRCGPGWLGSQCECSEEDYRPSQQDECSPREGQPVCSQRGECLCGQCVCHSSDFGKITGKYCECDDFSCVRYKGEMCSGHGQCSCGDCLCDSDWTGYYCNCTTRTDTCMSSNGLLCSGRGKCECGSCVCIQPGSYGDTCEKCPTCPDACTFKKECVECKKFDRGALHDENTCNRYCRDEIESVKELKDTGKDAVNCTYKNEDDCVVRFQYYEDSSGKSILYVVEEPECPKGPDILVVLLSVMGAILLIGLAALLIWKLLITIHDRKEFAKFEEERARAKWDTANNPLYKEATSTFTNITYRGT
# Target sequence in this assay (P06756 31-889 limits assumed): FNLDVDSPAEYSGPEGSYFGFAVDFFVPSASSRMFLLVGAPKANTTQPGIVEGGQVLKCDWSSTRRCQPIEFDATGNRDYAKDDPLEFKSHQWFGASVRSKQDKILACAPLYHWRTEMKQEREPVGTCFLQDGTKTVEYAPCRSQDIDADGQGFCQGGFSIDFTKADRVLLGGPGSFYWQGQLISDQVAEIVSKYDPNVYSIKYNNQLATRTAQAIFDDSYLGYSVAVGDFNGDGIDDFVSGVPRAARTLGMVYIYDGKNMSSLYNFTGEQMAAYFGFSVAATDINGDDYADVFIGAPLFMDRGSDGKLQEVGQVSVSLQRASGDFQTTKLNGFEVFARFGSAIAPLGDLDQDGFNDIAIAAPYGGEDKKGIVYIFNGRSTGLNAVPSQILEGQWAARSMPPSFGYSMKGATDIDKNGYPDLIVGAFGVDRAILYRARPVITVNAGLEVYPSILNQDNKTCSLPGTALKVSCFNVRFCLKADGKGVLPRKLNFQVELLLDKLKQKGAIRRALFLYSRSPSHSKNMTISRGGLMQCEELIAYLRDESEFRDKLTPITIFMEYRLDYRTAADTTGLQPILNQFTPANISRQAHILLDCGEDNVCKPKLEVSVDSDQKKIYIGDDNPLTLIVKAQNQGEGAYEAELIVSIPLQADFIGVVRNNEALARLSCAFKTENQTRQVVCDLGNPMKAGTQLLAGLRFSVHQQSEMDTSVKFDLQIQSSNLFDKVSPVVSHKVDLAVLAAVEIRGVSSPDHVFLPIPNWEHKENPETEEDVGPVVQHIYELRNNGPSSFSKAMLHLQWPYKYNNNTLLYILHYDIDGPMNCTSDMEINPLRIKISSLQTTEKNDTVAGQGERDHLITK
# Target sequence in this assay (P06756 891-1048 limits assumed): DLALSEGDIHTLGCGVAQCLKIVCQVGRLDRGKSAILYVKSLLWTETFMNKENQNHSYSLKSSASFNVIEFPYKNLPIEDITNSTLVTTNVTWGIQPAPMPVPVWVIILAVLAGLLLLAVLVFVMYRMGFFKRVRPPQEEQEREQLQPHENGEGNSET
# [8] = tested on: HUVEC; assay: Inhibition of IL-1beta-induced alphav, beta3, beta5, alpha5, beta1 and alphavbeta3 expressing HUVEC adhesion to fibronectin at 0.1 to 10 uM after 30 mins by crystal violet staining method; type: functional, cell-based; settings: Homo sapiens; outline: as §1
# [9] = tested on: Kidney; assay: Biodistribution in non tumor bearing iv dosed mouse kidney after 120 mins by micro SPECT-CT analysis; type: ADME, organism-based; settings: in vivo, 2 h
# [10] = Drug uptake in human A375M cells xenografted in SCID mouse tumor at 250 uCi, iv after 40 mins by micro SPECT-CT analysis; type: ADME, organism-based, Neoplasm; settings: in vivo
# Outline: (§2)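 SCID bg/bg mice bore s.c. shoulder grafts of 1 × 10⁶ A375 M cells plus 0.5 × 10⁶ TGFβ-activated HDF in PBS/Matrigel 1:1. Under anesthesia on a 37 °C bed, mice received 7–10 MBq tracer in 200 μL saline via tail vein. CT was acquired at 30 min, then SPECT from 40 min pi (20–36 keV window). Displacement runs got cold compound (18 mg/kg) 10 min before tracer. Tumor ROI was normalized to contralateral muscle as (TA−BA)/BA.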
# [11] = tested on: Mus musculus; assay: Biodistribution in non tumor bearing iv dosed mouse gallbladder after 120 mins by micro SPECT-CT analysis; type: ADME, organism-based, Gall bladder; settings: in vivo, 2 h
# [12] = tested on: Thyroid gland; assay: Biodistribution in non tumor bearing iv dosed mouse thyroid after 24 hrs by micro SPECT-CT analysis; type: ADME, organism-based; settings: in vivo
# [13] = tested on: Spleen; assay: Biodistribution in non tumor bearing iv dosed mouse spleen after 1 to 24 hrs by micro SPECT-CT analysis; type: ADME, organism-based; settings: in vivo
# [14] = Drug uptake in human A375M cells xenografted in mouse tumor at 250 uCi, iv after 40 mins by micro SPECT-CT analysis in presence of c[RGD-(3'I-y)-(3R)-carboxymorpholine]; type: ADME, organism-based, Neoplasm; settings: in vivo; outline: as §2
Structure (SMILES),inhibition [1],inhibition [2],inhibition [3],inhibition [4],inhibition [5],inhibition [6],IC50 [7],inhibition [8],Drug uptake [9],Drug uptake [10],Drug uptake [11],Drug uptake [12],Drug uptake [13],Drug uptake [14]
N=C(N)NCCC[C@@H]1NC(=O)[C@H]2COCCN2C(=O)[C@@H](Cc2ccc(O)c(I)c2)NC(=O)[C@H](CC(=O)O)NC(=O)CNC1=O,Active,Active,Active,Active,inactive,Active,48 nM,Active,,,,,,
N=C(N)NCCC[C@@H]1NC(=O)[C@H]2COCCN2C(=O)[C@@H](Cc2ccc(O)c([125I])c2)NC(=O)[C@H](CC(=O)O)NC(=O)CNC1=O,,,,,,,,,Active,Active,Active,Active,Active,Active
N=C(N)NCCC[C@@H]1NC(=O)[C@H]2COCCN2C(=O)[C@@H](Cc2ccccc2)NC(=O)[C@H](CC(=O)O)NC(=O)CNC1=O,Active,Active,Active,Active,inactive,Active,,Active,,,,,,
N=C(N)NCCC[C@@H]1NC(=O)[C@H]2COCCN2C(=O)[C@@H](Cc2ccc(O)cc2)NC(=O)[C@H](CC(=O)O)NC(=O)CNC1=O,Active,Active,Active,Active,inactive,Active,,Active,,,,,,
